# Test results reported in ChEMBL document CHEMBL4513216, “Probing the Open Global Health Chemical Diversity Library for Multistage-Active Starting Points for Next-Generation Antimalarials” (ACS Infect Dis, 2020).
# Test: Toxicity liver stage against HepG2, at 10uM
# Assay type: cell-based
# Design: test concentration 10 uM, cell line HepG2-A16-CD81EGFP
# Details: human, HepG2-A16-CD81EGFP cells; read-out: INHIBITION
# In short: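 Uninfected HepG2-A16-CD81EGFP cells, 3 × 10^3 per well, 1536-well, plated on prespotted compound at 10 μM final, parasite-free screening media added to match infected plates; puromycin 10 μM positive, DMSO 0.5% negative; run in parallel with 48 h PbLuc assay at 37 °C, 5% CO2; viability by CellTiter-Glo luminescence, normalized to controls.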
row,SMILES,cytotoxicity at 10 µM
1,CCN(CC)CCNCC1CCOC(C)(C)C1 (stereo unspecified),-6.87%
2,CC(C)(C)OCC1CN(CC2CC2)S(=O)(=O)c2cnccc2O1 (stereo unspecified),-1.16%
3,COC1CCN(C(=O)CCn2ccc(=O)[nH]c2=O)CC1,-4.73%
4,O=C(Cn1cccc(S(=O)(=O)N2CCCC2)c1=O)c1ccccc1Cl,1.08%
5,Cn1cc(CN2C[C@@H]3COC[C@]3(C(=O)N3CCCO3)C2)cn1,12.1%
6,CCOC1CC2(CCN(CCO)CC2)c2ccc(C)cc21 (stereo unspecified),9.01%
7,O=C(C1CN(Cc2ccoc2)CC12CCOCC2)N1CCCC1 (stereo unspecified),11.2%
8,Cc1cnc(N2CCC3(CC2)CC3C(=O)NCC2CC2)nc1 (stereo unspecified),6.34%
9,O=S(=O)(C1CC1)N1CCOCC2(CN(c3ncccn3)CCO2)C1 (stereo unspecified),6.37%
10,CC(=O)N1CC(=O)N(c2ccccc2)CC12CCN(Cc1ccsc1)C2 (stereo unspecified),13.4%
11,O=C(O)c1ccc2c(c1)C1(CCCCC1)CN2C(=O)c1cccc(F)c1,2.49%
12,CCCS(=O)(=O)N1CCC2(CCN(Cc3cccc(F)c3)C2=O)C1 (stereo unspecified),8.07%
13,O=C(O)c1nnn(-c2cc(F)cc(F)c2)c1-c1ccncc1,7.16%
14,CNC(=O)CSc1nc2c(cnn2Cc2ccc(F)cc2)c(=O)[nH]1,-16%
15,O=C(c1ccncn1)N1CCO[C@H]2[C@@H](OCc3cccnc3)CC[C@@H]21,-7.69%
16,O=C(C1CCOCC1)N1CCC2(CC1)CC(Oc1ccccc1)CO2 (stereo unspecified),-17.3%
17,COCC1COCCC12CCN(C(=O)CCc1ccccc1)CC2 (stereo unspecified),-9.8%
18,Cc1nn(C)c2cnn(Cc3ccc(C(=O)NC4CC4)o3)c12,9.43%
19,CSCc1cccc(S(=O)(=O)NCCCO)c1,-7.5%
20,Cc1nccn1[C@@H]1CC[C@@H](N(C)S(=O)(=O)c2cccc(F)c2)[C@H]1O,-2.4%
21,CCN1CCCC(c2nc(O)c3cc(C)ccc3n2)C1 (stereo unspecified),8.02%
22,NCCC(=O)N1CCC2(CC1)CN(C(=O)c1ccc(Cl)cc1)CCO2,3.1%
23,CN1CCN(c2ncccc2N)CC1,11.5%

row,SMILES,cytotoxicity at 10 µM
1,CC(NCCn1cccn1)c1ccc(F)cc1F (stereo unspecified),1.99%
2,Cc1ncsc1C(=O)N1CCCC1c1c(C)nn(C)c1C (stereo unspecified),0.71%
3,COCCCN(Cc1ccncc1)C(=O)C1COc2ccccc2C1 (stereo unspecified),11.5%
4,OC1(CN2CCOC(Cn3cncn3)C2)CCCCC1 (stereo unspecified),9.87%
5,CN1CCCC(N(C)C(=O)c2ccc(NC(=O)c3ccc[nH]3)cc2)C1 (stereo unspecified),-11.4%
6,Cc1ccc(C(=O)N(C)CC(=O)Nc2cccc(C)n2)cn1,-21.2%
7,CCC(=O)N1CCCN(C(=O)C2SCCc3sccc32)CC1 (stereo unspecified),-8.98%
8,COCCn1cc(C(=O)N2CCCC2c2cccc(C)c2)ccc1=O (stereo unspecified),5.59%
9,CC(C)CC(=O)NCCCc1cc(N)n(-c2ccccc2)n1,-5.29%
10,CCCc1cc(NC2CCc3nc(CC)nn3C2)n2ncnc2n1 (stereo unspecified),-16.3%
11,OC1CCN(c2ccnc3c(F)cc(Br)cc23)CC1,11.6%
12,CN(C)CCn1ccc2cc(NC(=O)NCc3ncnn3C)ccc21,-6.52%
13,CCCc1noc(CCC(=O)N2CCCC(c3ccn[nH]3)C2)n1 (stereo unspecified),12.2%
14,O=C1COc2cc(C(=O)NCc3ccc(Cl)s3)ccc2N1,1.55%
15,NS(=O)(=O)c1cnn(CCC(=O)N(Cc2ccccc2)C2CC2)c1,4.53%
16,O=C(Nc1ccc(F)cc1F)N(CCC(F)(F)F)C[C@H](O)CO,-7.64%
17,CC(=O)Nc1ccc(F)c(S(=O)(=O)NC(C)(C)C)c1,1.15%
18,Cc1csc(N2CCN(Cc3ccn(C)c(=O)c3)CC2)n1,8.08%
19,CCc1nc(CN2CCCC(N(C)Cc3cnc(C)s3)C2)no1 (stereo unspecified),2.89%
20,Cc1nc(C)n(CC2CCCN2CC(=O)NCc2ccco2)n1 (stereo unspecified),-18.5%
21,Cc1n[nH]c(C)c1C1COCCN1C(=O)Cc1cccc(F)c1 (stereo unspecified),-10.7%
22,Cc1ccc(N2CCCC3(CCN(C(=O)CC(F)(F)F)C3)C2)nn1 (stereo unspecified),-108%
23,O=C(Cc1ccco1)N1C[C@H]2CCC[C@@]2(COCC2CC2)C1,-108%

row,SMILES,cytotoxicity at 10 µM
1,COCc1cnc2n1CCN(C(=O)c1cn(C)c3ccccc13)C2C (stereo unspecified),-108%
2,COCC(C)N1CCc2onc(-c3ccc(F)c(F)c3)c2C1 (stereo unspecified),-4.31%
3,CCn1ccnc1CN1CCN(Cc2ccc(C)o2)[C@@H]2CS(=O)(=O)C[C@@H]21,-11.2%
4,CCCN1CCCn2nc(CNC(=O)CCOC)cc2C1,-12.2%
5,Cc1nn(CCO)c(C)c1CN1CCN(C2CCCCC2)C(=O)C1,0.541%
6,CCOc1ccc(C(=O)N2CCC(Oc3ccccc3)(C(=O)O)CC2)o1,14.1%
7,c1cncc(CN(Cc2ccsc2)Cc2ccc(C3CCCCO3)o2)c1 (stereo unspecified),14.8%
8,CN(C)Cc1ccc(C2CCCCN2C(=O)c2cc(=O)[nH]c(=O)[nH]2)cc1 (stereo unspecified),-3.95%
9,O=C(CCSc1ccc2c(c1)OCCO2)NCC1CCS(=O)(=O)C1 (stereo unspecified),-4.01%
10,O=C1CCC2(CCOC2)CN1Cc1ccc2nsnc2c1 (stereo unspecified),-7.73%
11,CCN(Cc1noc(C)n1)C(=O)C(c1ccc(C)cc1)N(C)C (stereo unspecified),-5.21%
12,COc1cc(NC(=O)NCc2ccccn2)cc(OC)c1,-4.13%
13,CCc1cccc(OCCCN(C)C(=O)CN2CCNC2=O)c1,-2.48%
14,CNc1cc(C)nc(N2CCC3(CC2)[C@H](O)C[C@@H]3OCCO)n1,-1.82%
15,Cc1cc(NCc2cc3n(n2)CCCN(C(=O)N(C)C)C3)ncn1,-11.4%
16,Cc1cc(N2CCN3CCCCC3C2)n2nc(C)c(C)c2n1 (stereo unspecified),-10.4%
17,Cc1cc(-c2nn(C)c(Cl)c2CN2CCOCC2CC(=O)O)no1 (stereo unspecified),-12.2%
18,COCCN1CCCC1c1nccnc1Nc1nc(C)cs1 (stereo unspecified),6.02%
19,Cc1cnn(CC2CN(Cc3cccc(C(N)=O)c3)CCO2)c1 (stereo unspecified),-1.52%
20,O=C(c1ccc2nncn2c1)N1CCCC(n2ccnc2)C1 (stereo unspecified),-1.14%
21,CC(C)Cn1nnnc1SC(C(=O)NCc1cccnc1)C(C)C (stereo unspecified),-4.05%
22,CN(Cc1ccccn1)C1CCCN(Cc2noc(C3CC3)n2)C1 (stereo unspecified),1.82%
23,Cc1nnc(CN2CCCC2c2c(C)nn(C)c2Cl)o1 (stereo unspecified),0.174%

row,SMILES,cytotoxicity at 10 µM
1,c1ccc(-n2ccc(CNCC3CCCN3c3cccnn3)n2)cc1 (stereo unspecified),-10.2%
2,Cc1nn(C)c(N2CCOCC2)c1CNC(C)c1cccs1 (stereo unspecified),-1.47%
3,CCOc1cc(C(=O)N2CCCC(c3noc(CC)n3)C2)ccn1 (stereo unspecified),-3.65%
4,COc1ccccc1OCCNC(=O)CN1CCN(C)CC1C (stereo unspecified),-12.1%
5,CC(C)c1ncc2c(n1)CN(Cc1nc(-c3ccco3)no1)CC2,-11.4%
6,CCC1c2ccsc2CCN1C(=O)NCc1cccnc1N(C)C (stereo unspecified),-17.4%
7,Cc1cc(NC(=O)CN2CCc3cncnc3C2)no1,-11.5%
8,Cc1ccc2[nH]c(C(=O)N3CCCC3Cn3cccn3)cc2c1 (stereo unspecified),-12%
9,Cn1cc(CCNC(=O)NC2CCN(Cc3ccccn3)CC2)cn1,-16.4%
10,Cc1ncsc1C(=O)N1CCCC(n2cncn2)C1 (stereo unspecified),0.364%
11,Cc1cc(C)n(C2CCCN(C(=O)CCCc3ccccn3)C2)n1 (stereo unspecified),-16.3%
12,COc1ccc(NC(=O)NCCCn2nc3ccccn3c2=O)cc1,-13.3%
13,CC1CCCCN1CCNC(=O)c1ccn(-c2cccc(F)c2)n1 (stereo unspecified),-26%
14,CC(C)c1nc(C2CCCN2Cc2ccno2)no1 (stereo unspecified),-6.85%
15,Cc1csc(N2CCCN(C(=O)C(C(C)C)n3cncn3)CC2)n1 (stereo unspecified),-7.71%
16,Cc1ccc(C(CNC(=O)NCc2cc[nH]n2)N2CCOCC2)o1 (stereo unspecified),-8.78%
17,CCC1CN(CC(=O)Nc2sccc2C#N)CCO1 (stereo unspecified),-9.29%
18,CCn1cnnc1C1CCN(C(=O)c2cnc(C3CC3)s2)CC1,-7.59%
19,Cn1c(C2CC2)nc2c1CCN(CC(=O)Nc1nncs1)C2,-6.44%
20,O=C(NCc1cc[nH]n1)NCC(O)COc1cccc(F)c1 (stereo unspecified),10.3%
21,O=C(NCc1ccccc1-n1cccn1)N1CCN2CCCCC2C1 (stereo unspecified),-1.2%
22,O=S(=O)(NCc1ccccc1Cn1cncn1)C1CCCC1,0.674%
23,Cc1nc(C)n(C2CCCN(C(=O)c3cc(C(N)=O)cs3)C2)n1 (stereo unspecified),-6.86%

row,SMILES,cytotoxicity at 10 µM
1,CCc1ccc(OCC(O)CN2CCC(O)CC2)cc1 (stereo unspecified),3.99%
2,CCn1cc(CN2CCCN(C(=O)c3ccn(C)c(=O)c3)CC2)cn1,-0.794%
3,O=C(c1ccoc1)N1C[C@@H]2[C@@H](C1)OCC(=O)N2Cc1cccnc1,3.33%
4,Cc1ccc(C(=O)N2CC[C@H]3[C@@H]2CCC(=O)N3c2ccccc2)cn1,-112%
5,CN1CCO[C@@H]2CN(S(=O)(=O)c3ccc(F)cc3)CC[C@@H]2C1,2.56%
6,CN(C)[C@@H]1CN(Cc2cnn(C)c2)[C@@H]2COC[C@H]12,7.37%
7,NCCNS(=O)(=O)Cc1ccc(Br)cc1,19.4%
8,COCCN1CCCc2sc(C(=O)Nc3ccc(C)nc3)nc21,5.92%
9,O=C(NC[C@]12COC[C@H]1CN(Cc1cccnc1)C2)C1CCC1,-105%
10,O=C(C1=CCCC1)N1CC[C@]2(C[C@H](OCc3cccnc3)CO2)C1,11.7%
11,CN1C(=O)CCCC12CCCN(Cc1nccs1)C2 (stereo unspecified),11.4%
12,CCOCC1CN(Cc2ccoc2)Cc2nn(C)cc21 (stereo unspecified),-2.8%
13,Cc1ccc(CN2CCC3(CC2)NC(=O)CC3c2ccncc2)cc1C (stereo unspecified),3.75%
14,CC(C)n1ccc(-c2cc(C(=O)N3CCN(C)CC3)c3ccccn23)n1,9.49%
15,O=C(C1=CCCC1)N1C[C@@H]2COC[C@]2(COc2ncccc2F)C1,-99.3%
16,Cn1cncc1CN1CCC2(CCCN2c2ncccn2)CC1,9.37%
17,COCCN1CCN(S(C)(=O)=O)Cc2ccc(C)nc21,-5.06%
18,c1cnn(Cc2cn3c(n2)CN(Cc2nccs2)CC3)c1,2.76%
19,CN(CCCOc1ccccc1Cl)C(=O)CN1C[C@H]2CC[C@@H](CC1=O)N2,-11.9%
